# PglD inh – inhibitors of Campylobacter jejuni PglD acetyltransferase. purified PglD enzyme, DTNB colorimetric CoA detection. inhibition, % at 12.5 µM. 360,000 compounds, 0.098% hits. AID 602405; in the data active = inhibition above about 16%, passing the limit was not always enough; inconclusive = no clear call, values can overlap the other calls
# FGF22 binding – shifts melting point of recombinant human FGF22; recombinant FGF22 thermal shift, SYPRO orange fluorescence; percent of sucrose octasulfate shift, DMSO zero; activity (Tm shift, normalised), % at 9.99 µM; 340,000 compounds, 1.5% hits; AID 651658;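 active = mean Tm shift, scaled 0 neutral to 100 positive control, at about 1.3% or above, every replicate too, limit read from the data; inconclusive = no clear call, values can overlap the other calls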
# Xi reactivation – X-chromosome reactivation activator. AID 743238. 360,000 compounds, 0.055% hits. XiGFP mouse fibroblasts, % GFP-positive cells imaging, 3 d; cells co-treated with 5-aza-dC sensitizer; scaled so ellipticine positive control = 100%. activation, % at 7.58 µM;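 active = mean normalized replicate activation at least 10% and every replicate at or above 10%; inconclusive = only one of the two criteria met; inactive = mean below 10% and not all replicates reach 10%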;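 also: 0% = median of on-plate neutral control wells and 100% = ellipticine 6 µM median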
#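 System: 68-5-11 XiGFP fibroblast line | Buffer or medium: DMEM containing 5-aza-dC | Compound: Single point | Times: Compounds 3 days, fix/stain 15 min at room temperature | Benchmarks: Positive control ellipticine, 6 µM final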
# DENV2 CPE – inhibitors of DENV2 cytopathic effect | 350,000 compounds, 1.7% hits | CPE inhibition, % at 9.99 µM | DENV2-infected cells, cytopathic effect rescue, plate reader | AID 651640; in the data active = CPE inhibition above about 20%, passing the limit was not always enough; inconclusive = no clear call, values can overlap the other calls; tested in BHK-21 cells;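 also: 0% = median of neutral control wells and 100% = median of positive control wells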
# E-selectin induc – E-selectin induction on HUVECs | AID 686992 | HUVEC E-selectin immunofluorescence imaging; normalized: neutral wells 0, TNF-alpha wells 100 | activation, % at 7.58 µM | 260,000 compounds, 0.37% hits;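 active = mean E-selectin-positive cell signal at least 10% of the positive control, reached in at least 60% of replicates, without over 20% cell loss; inconclusive = no rule given, readout overlaps actives, possibly toxicity-flagged; inactive = the rest, including those meeting only one limit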
# Target sequence (P16581 whole entry, looked up): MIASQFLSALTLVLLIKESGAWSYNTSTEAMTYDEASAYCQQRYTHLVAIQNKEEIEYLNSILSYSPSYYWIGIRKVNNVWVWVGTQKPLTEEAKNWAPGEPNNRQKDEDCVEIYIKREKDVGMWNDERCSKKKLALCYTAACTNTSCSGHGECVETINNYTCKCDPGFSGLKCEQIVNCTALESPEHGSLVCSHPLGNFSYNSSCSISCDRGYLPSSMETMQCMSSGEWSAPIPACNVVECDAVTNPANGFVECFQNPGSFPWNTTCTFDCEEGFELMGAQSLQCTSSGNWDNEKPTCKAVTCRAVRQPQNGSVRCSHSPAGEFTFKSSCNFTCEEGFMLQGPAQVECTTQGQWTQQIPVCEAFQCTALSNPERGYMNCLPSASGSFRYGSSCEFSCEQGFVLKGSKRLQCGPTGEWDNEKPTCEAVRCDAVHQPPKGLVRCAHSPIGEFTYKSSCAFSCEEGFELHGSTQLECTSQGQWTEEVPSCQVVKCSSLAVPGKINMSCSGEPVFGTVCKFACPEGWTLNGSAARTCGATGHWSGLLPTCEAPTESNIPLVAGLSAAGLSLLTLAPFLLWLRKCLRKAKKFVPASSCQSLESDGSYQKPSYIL
#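 System: HUVEC / Compound: single concentration / Signal: immunofluorescence imaging / Read-out: percent E-selectin-positive cells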
# Statin myotox sup – suppression of simvastatin myotoxicity; C2C12 myotubes + simvastatin, ATP luminescence, 48 h; scaled: DMSO 0, geranylgeraniol control 100; rescue of ATP level, % at 7.49 µM; 330,000 compounds, 0.78% hits; AID 602340;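 active = mean ATP rescue above about 67%, or every replicate alone reaching that limit, limit read from the data, passing the limit was not always enough; inconclusive = no clear call, values can overlap the other calls; inactive = mean under the limit and some replicate under it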;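 also: myotubes were challenged with 10 µM simvastatin during compound exposure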
# The depositor's hits bear a star; ? = inconclusive; · = no result given. The list is not random: actives were taken first. Their share in the collection is about 3.3%.
SMILES,PglD inh,FGF22 binding,Xi reactivation,DENV2 CPE,E-selectin induc,Statin myotox sup
C[C@@H]1CN([C@@H](C)CO)C(=O)c2cc(C#CCN(C)C)cnc2O[C@@H]1CN(C)Cc1ccc(F)cc1,-1.0,0.0,-0.9,-2.4,-0.3,-12.1
COc1ccc([N+](=O)[O-])cc1N(CC(=O)Nc1ccccc1C(=O)N1CCCC1)S(C)(=O)=O,·,43.5*,0.0,-2.5,-0.5,·
COc1ccc(N(C(=O)Cn2nnc3ccccc32)C(C(=O)NCc2ccco2)c2cccnc2)cc1 (configuration not stated),-2.4,·,·,·,·,80.8*
C[C@H]1CN([C@@H](C)CO)S(=O)(=O)c2ccc(-c3cncnc3)cc2O[C@@H]1CN(C)C,-2.9,0.3,0.0,15.7,-0.1,-3.5
CNC[C@@H]1Oc2c(NS(=O)(=O)c3ccc(Cl)cc3)cccc2C(=O)N([C@@H](C)CO)C[C@@H]1C,-4.6,0.1,0.3,-8.2,-0.2,-0.4
CN1C(=O)c2cc(NC(=O)c3ccccc3)ccc2OC[C@@H]2O[C@H](CC(=O)NC3CCCC3)CC[C@@H]21,-1.8,0.1,0.1,-0.5,-0.1,22.4
O=C(C1CCCCC1)N1CC2(C1)[C@H](c1ccccc1)[C@H](CO)N2CCC(F)(F)F,·,-0.4,0.1,19.9,0.0,·
CCOC(=O)C1=C(C)Nc2ccccc2N=C1NC(=O)c1cccc(S(=O)(=O)N(C)C)c1,1.2,·,·,·,·,111.5*
Cc1[nH]c2ccccc2c1/C=N/NC(=O)c1cc(C(C)(C)C)[nH]n1,4.6,0.6,0.8,56.5*,-0.3,·
COc1ccc(NC(=O)NC2(C(=O)N3CCOCC3)CCCCC2)cc1,1.2,-0.3,0.4,?,39.0*,-2.8
Cc1ccc(-c2nc(CS(=O)CC(=O)NCCCN3CC(C)CC(C)C3)c(C)o2)cc1 (configuration not stated),-2.1,0.0,21.8*,1.4,-0.1,-17.8
COc1ccc2c3c([nH]c2c1)[C@@H](CO)N(C(=O)c1cccc(F)c1)CC31CCN(C(=O)c2cccc(F)c2)CC1,·,-0.1,0.2,21.7*,0.0,·
Cc1noc(C)c1NC(=O)N(C)C[C@@H]1Oc2ccc(NC(=O)NC3CCCCC3)cc2C(=O)N([C@@H](C)CO)C[C@@H]1C,1.1,0.5,-0.8,34.3*,0.0,27.5
O=C(Nc1ncn[nH]1)c1ccccc1O,0.1,0.2,0.0,18.0,0.0,-4.9
CN(O)/C=c1/ccc2c(n1)C(=O)C=CC=2,7.0,·,·,·,·,92.9*
N/C(Cc1nc(-c2ccc(F)cc2)cs1)=N\O,8.4,-0.1,0.0,-4.3,·,·
C[C@@H]1CN([C@@H](C)CO)C(=O)c2cccc(NS(=O)(=O)c3cccs3)c2O[C@H]1CN(C)CC1CCCCC1,-0.8,-0.6,-1.0,33.5*,·,12.1
CCn1nnnc1NCc1ccc(OCc2ccc(F)cc2Cl)c(OC)c1,0.0,43.4*,0.1,-0.8,·,13.2
C[C@@H]1CC[C@]2(O[C@H](CCO)C[C@H](O)[C@H]2O)O1,10.8,-0.1,0.3,39.2*,0.1,·
CCC(C)Sc1nc2c(cnn2-c2ccc(C)c(C)c2)c(=O)[nH]1 (configuration not stated),1.8,0.0,0.1,-2.5,-1.5,-18.9
Cc1ccc(-c2cn3c(n2)SCC3)cc1,·,0.1,0.0,-2.1,·,-7.1
CC(C)NC(=O)N(C)C[C@H]1Oc2ncc(C#Cc3ccc(F)cc3)cc2C(=O)N([C@H](C)CO)C[C@@H]1C,-2.9,-0.7,-0.8,-5.5,0.1,4.9
Cc1cccc(Nc2nc(CC(=O)O)cs2)c1,-4.8,0.4,0.0,5.1,·,128.2*
COC(=O)c1ccc([C@H]2CC(=O)O2)cc1,-4.8,0.3,0.0,76.0*,·,0.3
O=C(c1ccncc1)N1CC(=O)N2[C@H](C1)[C@H](c1ccc(C#CCC3CCCC3)cc1)[C@@H]2CO,·,·,0.3,·,·,·
SMILES,PglD inh,FGF22 binding,Xi reactivation,DENV2 CPE,E-selectin induc,Statin myotox sup
O=C(N[C@H]1CC[C@H](CCNS(=O)(=O)c2cccc(Cl)c2)O[C@@H]1CO)c1ccccc1,-4.2,0.0,0.0,6.0,-1.8,0.8
O=C1CCCCCN1C(=O)c1ccccc1,·,42.9*,0.3,-8.0,1.0,-4.6
COc1ccc(-c2cnc3c(c2)C(=O)N([C@H](C)CO)C[C@@H](C)[C@@H](CN(C)Cc2ccc(C(=O)O)cc2)O3)cc1,-3.1,0.0,-0.3,?,-0.2,-2.8
O=C(Cc1ccccc1)c1c[nH]c(C(=O)NCc2ccncc2)c1,·,43.4*,0.2,12.8,·,·
CN1C(=O)c2ccccc2Cc2c(NCc3ccccc3)ncnc21,5.1,43.0*,0.2,6.8,0.1,1.7
Cc1ccc(NC(=O)C(=S)NCc2ccco2)cc1,3.1,·,·,·,·,135.4*
CC1(C)CC(=O)C=C(c2cccc(OC(=O)c3ccc(Br)cc3)c2)C1=O,2.4,0.3,0.7,-2.4,-0.6,11.2
CCN(CC)C(=O)C1=C(C)N(Cc2ccc(F)cc2)C(=O)C(CC(=O)NCc2cccs2)C1 (configuration not stated),2.6,-0.3,0.1,5.2,11.7,-1.1
COC(=O)c1ccc(NC(=O)C2CCN(S(C)(=O)=O)CC2)cc1,5.3,·,·,·,·,·
Nc1nc2ccccc2n1Cc1ccc(Cl)c(Cl)c1,6.1,-0.1,-0.1,33.4*,·,-1.8
CN(C)CC(=O)Nc1ccc2c(c1)[C@@H]1C[C@@H](CC(=O)N3CCOCC3)O[C@H](CO)[C@@H]1O2,-2.9,-0.2,0.0,-1.2,-0.2,-1.6
COC(=O)c1c(-c2ccc(SC)cc2)sc2ccc(OC)cc12,1.7,0.5,0.0,0.0,0.2,-9.2
CCOC(=O)N(C)[C@H]1C[C@H]2c3[nH]c4ccccc4c3CCN2C(=O)[C@H]1[C@H](C)O,·,-0.1,0.0,3.4,0.5,·
Cc1c(NC(=O)C(C#N)=C2CCCCC2)c(=O)n(-c2ccccc2)n1C,-5.6,·,·,·,·,105.7*
Cc1ccc(S(=O)(=O)N[C@H]2CC[C@H](CCNC(=O)C3CC3)O[C@H]2CO)cc1,-1.2,0.0,0.0,-0.5,-0.4,3.0
COc1cc(S(=O)(=O)N2CCN(C(=O)c3ccccc3F)CC2)c(OC)cc1NC(C)=O,-4.2,·,·,·,·,101.8*
O=C(Cn1nnc(-c2ccncc2)n1)N(C1CCCCC1)C1CCCCC1,-1.8,·,·,·,·,124.2*
